According to ChEMBL document CHEMBL2016474, “Structure-activity analysis and cell-based optimization of human galactokinase inhibitors” (ACS Med Chem Lett, 2011):
Activity calls are given as the source filed them. No cut-off for these calls is given here.

Assays:
Galactokinase [1] = target: T1, Galactokinase (Homo sapiens, UniProt P51570); assay: Inhibition of human galactokinase after 30 mins by Kinase-GloTM assay
Method in brief: (§1)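 GALK in vitro inhibition with IC50 determination; each value from three replicate measurements, given with standard deviation. Compounds not active below 50 μM recorded as exceeding that concentration.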

Galactokinase [2] = target: T1, Galactokinase; assay: Inhibition of human […] at >50 uM after 30 mins by Kinase-GloTM assay; method in brief: as §1
[3] = Toxicity in human primary fibroblasts assessed as lethality at >= 50 uM within 1 hr; assay type: cell-based; details: fibroblast
Galactokinase [4] = target: T1, Galactokinase; assay: Inhibition of […] in human primary fibroblasts derived from GALT-deficient patients assessed as reduction in accumulation of gal-1P at 50 uM preincubated overnight prior galactose challenge measured after 4 hrs
Method in brief: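 Intracellular GALK inhibition in primary fibroblasts from classic galactosemia (GALT-deficient) patients. Compound given at 50 or 100 μM. Read-out is the percent reduction of cellular gal-1P accumulation.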

[5] = Toxicity in human primary fibroblasts assessed as visible signs of lethality at 50 uM; assay type: cell-based; details: fibroblast
[6] = Toxicity in human primary fibroblasts; assay type: cell-based; details: fibroblast

T1 sequence (P51570 whole entry): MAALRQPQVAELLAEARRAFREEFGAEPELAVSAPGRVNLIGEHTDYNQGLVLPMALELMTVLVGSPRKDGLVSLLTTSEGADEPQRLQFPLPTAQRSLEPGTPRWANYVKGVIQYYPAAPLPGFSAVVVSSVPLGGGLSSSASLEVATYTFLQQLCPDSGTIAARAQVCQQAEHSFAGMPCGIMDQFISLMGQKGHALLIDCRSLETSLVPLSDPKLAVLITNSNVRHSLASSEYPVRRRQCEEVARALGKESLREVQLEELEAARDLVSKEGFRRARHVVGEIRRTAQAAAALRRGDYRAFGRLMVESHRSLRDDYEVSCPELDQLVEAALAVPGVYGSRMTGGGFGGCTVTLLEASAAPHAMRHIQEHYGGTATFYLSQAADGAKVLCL

Row | IC50 (Galactokinase [1]) [nM] | inhibition (Galactokinase [2]) | Structure (SMILES) | further results
1 | 1800 |  | N#CC1=C(SCc2ccccc2)SC(c2ccc(O)cc2)NC1=O (stereo not given) | 
2 | 12000 |  | N#CC1=C(SCc2ccccc2)SC(c2ccccc2O)NC1=O (stereo not given) | 
3 | 700 |  | N#CC1=C(SCc2ccccc2)SC(c2cc(O)ccc2O)NC1=O (stereo not given) | 
4 |  | inactive | N#CC1=C(SCc2ccccc2)SCNC1=O | 
5 |  | inactive | CCCCSC1=C(C#N)C(=O)NC(c2ccccc2O)S1 (stereo not given) | 
6 |  |  | CC(=O)Oc1ccc(C2NC(=O)C(C#N)=C(SCc3ccccc3)S2)cc1OC(C)=O (stereo not given) | Activity [3]: Toxic
7 |  | inactive | CC1(C)NC(=O)C(C#N)=C(SCc2ccccc2)S1 | 
8 |  |  | CSC1=C(C#N)C(=O)NC(c2ccccc2O)S1 (stereo not given) | inhibition (Galactokinase [1]): Active
9 | > 50000 |  | COc1ccc(C2NC(=O)C(C#N)=C(SCc3ccccc3)S2)cc1 (stereo not given) | 
10 | 1200 |  | N#CC1=C(SCc2cccc(N3CCOCC3)c2)SC(c2ccc(O)c(O)c2)NC1=O (stereo not given) | inhibition (Galactokinase [4]): 16%; Activity [5]: Non-toxic
11 |  |  | N#CC1=C(SCc2ccccc2)SC(c2ccc(O)c(O)c2)NC1=O (stereo not given) | Activity [6]: Toxic
12 | 900 |  | N#CC1=C(SCc2cccc(N3CCOCC3)c2)SC(c2cc(O)ccc2O)NC1=O (stereo not given) | inhibition (Galactokinase [4]): inactive
13 | 22500 |  | N#CC1=C(SCc2ccccc2)SC(c2ccc3c(c2)OCO3)NC1=O (stereo not given) | 
14 |  | inactive | CC1NC(=O)C(C#N)=C(SCc2ccccc2)S1 (stereo not given) | 
15 | 50000 |  | N#CC1=C(SCc2ccccc2)SC(c2cccc(O)c2)NC1=O (stereo not given) | 
16 |  |  | N#CC1=C(SCc2ccccc2)SC(c2ccc(C(=O)O)cc2)NC1=O (stereo not given) | inhibition (Galactokinase [1]): Active
17 |  | inactive | N#CC1=C(SCc2ccc(O)cc2)SC2(CCC(C(=O)O)CC2)NC1=O (stereo not given) | 
18 | 1200 |  | N#CC1=C(SCc2ccccc2)SC(c2ccc(O)cc2O)NC1=O (stereo not given) | 
19 | 2400 |  | N#CC1=C(SCc2cccc(N3CCOCC3)c2)SC(c2ccc(O)cc2)NC1=O (stereo not given) | inhibition (Galactokinase [4]): inactive; Activity [5]: Non-toxic

Row | Structure (SMILES) | IC50 (Galactokinase [1]) [nM] | inhibition (Galactokinase [2]) | further results
20 | CSC1=C(C#N)C(=O)NC(c2ccc(Cl)cc2Cl)S1 (stereo not given) |  | inactive | 
